Compound activity as filed in PubChem BioAssay.
OXTR potentiate – potentiators of human oxytocin receptor; P30559; CHO-OTR cells, Fluo-8 calcium fluorescence, potentiator mode; 0% = oxytocin EC15, 100% = EC100; activation, % at 3 µM; actives 0.061% (n = 320,000); AID 2445;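 active means activation above that plate's cutoff, the mean activation of tested compounds plus 3 SD, cut at about 6.6% in these data, passing the limit was not always enough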
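System: human OTR in CHO cells; Also added: sub-maximal oxytocin, roughly EC15; Timing: compound 6 min at room temperature before oxytocin, 100 s read; Technique: Fluo-8 intracellular calcium fluorescence, ex 470-495, em 515-575 nm; Controls: oxytocin EC15 low and EC100 high; Replication: singlicate.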
TAAR1 antag – antagonists of human TAAR1; CHO RD-HGA16 TAAR1, Fluo-8 calcium fluorescence, antagonist; Q96RJ0; actives 1.5% (n = 360,000); inhibition, % at 3 µM; AID 624466;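 active means inhibition above a per-plate cutoff, the mean inhibition of test compounds on that plate plus 3 SD, cut at about 49% in these data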
Target sequence (Q96RJ0 whole entry, looked up): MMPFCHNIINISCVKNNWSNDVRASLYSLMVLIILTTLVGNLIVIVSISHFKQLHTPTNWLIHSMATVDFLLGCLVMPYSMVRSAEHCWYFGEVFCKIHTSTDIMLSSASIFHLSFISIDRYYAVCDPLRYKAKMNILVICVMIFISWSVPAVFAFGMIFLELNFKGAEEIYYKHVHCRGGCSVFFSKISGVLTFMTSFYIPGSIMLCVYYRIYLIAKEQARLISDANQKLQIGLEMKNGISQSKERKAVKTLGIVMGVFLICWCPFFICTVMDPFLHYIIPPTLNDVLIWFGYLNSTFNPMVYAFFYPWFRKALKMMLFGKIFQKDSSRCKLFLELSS
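Material: CHO RD-HGA16 cells bearing hTAAR1; compound dosing: one-point dosing, 3 µM nominal final; schedule: dye loading 75 min at 37 °C, then 30 min room temperature; measured by: calcium fluorescence with Fluo-8; control set: vehicle and agonist controls; replication: n of 1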
OXTR ag – human OXTR agonism; CHO-OTR cells, Fluo-8 calcium fluorescence; normalized: DMSO 0%, oxytocin 100%; activation, % at 3 µM; actives 0.32% (n = 320,000);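 active means activation above the mean of all tested compounds plus 3 SD, cutoff set per screening run, cut at about 20% in these data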;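 further: peak over basal fluorescence ratio from a 100 s FLIPR kinetic read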
TAAR1 agonist – human TAAR1 agonism; Q96RJ0; CHO RD-HGA16 TAAR1, Fluo-8 calcium fluorescence; vehicle wells 0%, saturating PEA agonist 100%; activation, % at 3 µM; actives 0.99% (n = 360,000);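 active means activation above the mean activation of all test compounds in the run plus 3 SD, cut at about 38% in these data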
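Assay system – CHO-derived RD-HGA16 cells with stable Gα16 and human TAAR1 · Compound dosing – one-point dosing at 3 µM (nominal) · Incubation – 17-24 h seeding, 75 min 37 °C dye, 30 min RT · Measured by – kinetic Fluo-8 calcium fluorescence · Control set – DMSO vehicle as 0%, PEA at EC100 as 100% · Repeats – single well for each compound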
V1R ag counter – V1a receptor agonism, counter-screen for OXTR agonists; P37288; CHO-V1R cells, Fluo-8 calcium fluorescence, agonist mode; 0% DMSO, 100% 3 nM vasopressin; activation, % at 3 µM; actives 0.25% (n = 320,000); AID 2797;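 active means activation above the mean activation of all tested compounds plus 3 SD, per screening run, cut at about 20% in these data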;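 further: signal is peak over basal fluorescence ratio across a 100 second FLIPR read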
TAAR1 nonsel count – nonselective antagonism, TAAR1 counter-screen. shares compounds with TAAR1 antag. inhibition, % at 3 µM. AID 651780. actives 77% (n = 2,400). counterscreen cell line, calcium fluorescence, antagonist mode; in the data active means inhibition above about 22%;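 further: CHO-Ga16 host cells stimulated with ATP at an EC80 level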
TAAR1 antag conf – human TAAR1 antagonism, confirmed; shares compounds with TAAR1 antag; TAAR1-expressing cells, fluorescence antagonist read-out; inhibition, % at 3 µM; actives 40% (n = 2,400); in the data active means inhibition above about 49%;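 further: CHO-Ga16 host cells challenged with agonist PEA near its EC80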
Ga16 nonsel ag – nonselective Ga16 agonism, counter-screen; shares compounds with TAAR1 antag; Ga16-expressing cells, calcium fluorescence, agonist counterscreen; activation, % at 3 µM; actives 18% (n = 2,400); AID 651953; in the data active means activation above about 12%
TAAR1 ag count – counter-screen for human TAAR1 antagonists: TAAR1 agonists; activation, % at 3 µM; shares compounds with TAAR1 antag; hTAAR1 cell line, fluorescence activation, agonist mode; actives 2% (n = 2,400); AID 651955; in the data active means activation above about 37%;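 further: CHO cells stably expressing TAAR1 with calcium dye readout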
A number is an active result; n = inactive; x = no result given. Sampled rows, rich in hits. Any-hit rate of the full collection: about 2.3%.

SMILES	OXTR potentiate	TAAR1 antag	OXTR ag	TAAR1 agonist	V1R ag counter	TAAR1 nonsel count	TAAR1 antag conf	Ga16 nonsel ag	TAAR1 ag count
CCN=C1SC(C(=O)Nc2ccccc2)CC(=O)N1CC (configuration not stated)	n	65	n	n	n	31	54	n	n
O=C(N/N=C/c1ccccn1)c1[nH]c2ccc([N+](=O)[O-])cc2c1-c1ccccc1	n	50	n	n	n	n	51	12	n
C=CCn1c(=S)[nH]c2cc(C(=O)Nc3ccc(OC)c(OC)c3)ccc2c1=O	n	62	n	n	n	33	n	12	n
COc1cc(/C=N/NC(=O)CSc2cc(C)c(Br)cc2C)ccc1O	n	66	n	n	n	38	59	13	n
Oc1ccc(/C=N/N2CCN(Cc3ccccc3)CC2)cc1	n	n	n	n	n	x	x	x	x
CC1CCC(NC(=O)c2cc(C3CC3)nn2-c2ccccc2)CC1 (configuration not stated)	n	n	n	n	n	x	x	x	x
C=CCn1c(=O)/c(=C/c2ccc(O)cc2)s/c1=C(/C#N)c1nnc2n1CCCCC2	n	n	n	n	n	x	x	x	x
OC1CCN(CC(O)C(F)(F)F)CC1 (configuration not stated)	n	n	n	n	n	x	x	x	x
COc1ccc(-c2c(C)nc3c(-c4ccccn4)cnn3c2N)cc1	x	67	x	n	x	24	62	n	n
Cc1ccc(N2CN(Cc3ccco3)CNC2=S)cc1	n	n	n	n	n	x	x	x	x
CCn1c(C)nc2cc(C(=O)NNC(=O)c3ccc(C)cc3)ccc21	n	n	n	n	n	x	x	x	x
COc1ccc(/C=C2\CCc3ccccc3C2=O)cc1CN1CCOCC1	n	n	n	n	n	x	x	x	x
O=c1c2ccc([N+](=O)[O-])cc2ncn1CCOc1cccc(Br)c1	n	71	n	n	n	30	56	n	n
CN(C)S(=O)(=O)c1cc(NC(=O)CNCCN2CCOCC2)ccc1Cl	n	105	n	n	n	n	n	n	n
O=C1N=c2ccccc2=C1c1sc(=S)n(-c2ccc(O)cc2)c1O	n	n	n	n	n	x	x	x	x
CCOC(=O)c1cc2c(N)c(C(=O)c3cc(C#N)c(SC)nc3C)sc2nc1C	n	68	n	n	n	31	n	n	n
OCCOC1CCCc2oc(-c3ccccc3)c(C#CC3(O)CCCCC3)c21 (configuration not stated)	x	n	x	n	x	x	x	x	x
O=C(/C=C/[C@H]1O[C@@H](n2cnc3c(NC(=O)c4ccccc4)ncnc32)[C@H](O)[C@@H]1O)NCC1CCCO1 (some centres not stated)	x	n	x	n	x	x	x	x	x
CCc1cc(=O)oc2cc(C)cc(OCC(=O)NCCc3c[nH]c4ccccc34)c12	n	69	n	n	n	29	n	n	n
COc1ccc(C(=O)NC(CCSC)C(=O)NC2CC2)cc1 (configuration not stated)	n	n	n	n	n	x	x	x	x
O=C(NCc1ccccc1)C(c1ccccc1)N(C(=O)c1csnn1)c1ccccc1 (configuration not stated)	n	62	n	n	n	27	49	n	n
CC(=O)c1ccc(N2CCN(C(=O)c3cc4c(-c5ccccc5F)nn(C)c4s3)CC2)cc1	n	55.4	n	n	n	25.6	n	n	n
CC(C)=CCC/C(C)=C/CN1C(=O)N(c2ccc(F)cc2)[C@H]2C[C@@H](c3ccccc3)[C@@H](C)[C@@H](C(=O)N3CCOCC3)C[C@H]21	x	64.6	x	n	x	35.1	59.5	n	n
CN(Cc1ccccc1)C(=O)c1csc([C@@H]2O[C@H](CO)[C@@H](O)[C@H]2O)n1	x	n	x	n	x	x	x	x	x
CCOC(=O)C1=C(COC(=O)/C=C/c2ccccc2)NC(=O)NC1C (configuration not stated)	n	63	n	n	n	25	n	n	n
SMILES	OXTR potentiate	TAAR1 antag	OXTR ag	TAAR1 agonist	V1R ag counter	TAAR1 nonsel count	TAAR1 antag conf	Ga16 nonsel ag	TAAR1 ag count
COc1ccc(-c2c(C)nc3c(-c4ccsc4)cnn3c2N)cc1	n	n	n	n	n	x	x	x	x
CC1(C)c2[nH]c3ccccc3c2C[C@@H]2C(=O)N(c3ccc(F)cc3F)C(=O)N21	n	61	n	n	n	40	52	17	n
COc1cccc(CC(=O)N2CCN(C(=O)C(=O)c3ccc(OC)c(OC)c3)CC2)c1	x	n	x	n	x	x	x	x	x
CCN(CC)S(=O)(=O)c1cc(NC(=O)c2ccc3c(c2)NC(=O)C(C)S3)ccc1C (configuration not stated)	n	73	n	n	n	41	52	13	n
O=S(=O)(CS(=O)(=O)c1ccccc1Br)c1ccccc1Br	x	n	x	n	x	x	x	x	x
Nc1[nH]c(C(=O)c2ccc(Cl)cc2)c(-c2ccc(Br)cc2)c1C(=O)NCc1ccc(Cl)cc1Cl	x	n	x	n	x	x	x	x	x
CCC(C(=O)OCC(=O)Nc1ccc(SC(F)F)cc1)c1ccccc1 (configuration not stated)	x	63	x	n	x	39	53	n	n
CCc1ccc(NC(=S)N(Cc2cccc(Br)c2)CC2CCC(C(=O)O)CC2)cc1 (configuration not stated)	n	61	n	n	n	n	n	n	n
C=Cc1cc2c(cc1O)CCC1C2CCC2(C)C(O)CCC12 (configuration not stated)	x	58	x	n	x	23	n	n	n
COc1ccc(S(=O)(=O)N2CCOCC2)cc1NC(=O)C1COc2ccccc2O1 (configuration not stated)	n	59	n	n	n	26	n	n	n
O=C(CCc1nnc(CCCCc2ccccc2)o1)NCCN1CCCCC1=O	n	n	n	n	n	x	x	x	x
CCN=C(NCC)SC1CC(=O)N(c2ccc(OCC)cc2)C1=O (configuration not stated)	n	86	n	n	n	28	51	n	n
COC(=O)c1cc(OC)c(OC)cc1NC(=S)NC(=O)c1ccco1	n	n	n	n	n	x	x	x	x
CCCCNc1nc(N(C)c2ccccc2)nc(-n2ccnc2)n1	n	50	n	n	n	n	n	n	n
C=CC[C@H](CC(=O)N(CCO)Cc1ccccc1)C(=O)N[C@@H](COC(=O)[C@H](CC=C)CC(=O)OC(C)(C)C)Cc1c[nH]c2ccccc12	n	69.3	n	n	n	30.1	n	n	n
Cc1ccc(C)c(N2CCN(C(=O)c3ccc(CS(=O)(=O)c4ccccc4C)o3)CC2)c1	n	64	n	n	n	37	51	n	n
